The RNAGym collection of RNA variant scans (doi:10.1126/science.aae0568)
This sample holds only a part of the variants without activity.

B1: tRNA (parent)
chain: GUUCCGUUGGCGUAAUGGUAACGCGUCUCCCUCCUAAGGAGAAGACUGCGGGUUCGAGUCCCGUACGGAACG

Variants of: B1
Assay: yeast fitness relative to wild type (ratio to wild type); higher = fitter; tRNA-Arg(CCU), competitive growth, 37 C, YPD
Procedure, shortened: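 A pool of Saccharomyces cerevisiae strains, each with a tRNA-Arg(CCU) gene variant at the native genomic locus, was competed in YPD at 37°C for 24 hours across six parallel replicates. The variants had been chemically synthesised at a 3% per-site mutation rate over 69 sites, and gene amplicons before and after competition were read by 100-nucleotide paired-end sequencing. Darwinian fitness relative to wild type rested on changes in genotype frequencies. Genotypes required ≥ 100 starting reads, and estimates < 0.5 were set to 0.5.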

Variant | yeast fitness
GUUCCGUUGGCGUUAUGGUAACGCGUCUGCCUCCUAAGGAGAAGACUGCGGGUUCGAGUCCUGUACGGAACG [A14U C29G C62U] | ≤ 0.5
GUUCCGUUGGCGUUAUGGUAACGGGUCUCCCUCCUGAGGAGAAGACUGCGGGUUCGAGUCCCGUACGUAACG [A14U C24G A36G G68U] | ≤ 0.5
GUUCCGUUGGCGUUAUGGUAACGCGUCUCACUCCUAAGGAGACGACUGCGGGUUCGAGUCCCAUACGGAACG [A14U C30A A43C G63A] | ≤ 0.5
GUUCCGUUGGCGUUAUGGUAACGCGUUUCCCUUCUAAGGAGAAGACUGCGAGUUCGAGUCCCGUACAGAACG [A14U C27U C33U G51A G67A] | ≤ 0.5
GUUCCGUUGGCGUUAUGGUAACGCGUCUCACUCCUAAGGAGAAGACUGCGGGUUCGAGUCCCGUAUGGAGCG [A14U C30A C66U A70G] | 0.64
GUUCCGUUGGCGUUAUGGUAACGUGUCUCCCUCCUAAGGAGAAGACUCCGGGUUCGAGUCCUGUACGGACCG [A14U C24U G48C C62U A70C] | ≤ 0.5
GUUCCGUUGGCGUUAUGGUAACGCGUUUCCCUCCUAAGGAGAAGACUGCGGGUUCGAGUCCCGUACGGAACG [A14U C27U] | 0.594
GUUCCGUUGGCGUUAUGGUAACGCGUAUCCCUCCUAAGGAGAAGACUGCGGGUUCGAGUCCCGUACGGAACG [A14U C27A] | 0.76
GUUCCGUUGGCGUUAUGGUAACGGGUCUCCCUCCUUAGGAGAAGACUGCGGGUUCGAGUCCCGUACGGAACG [A14U C24G A36U] | ≤ 0.5
GUUCCGUUGGCGUUAUGGUAACGCGUCUCGCUACUAAGGAGAAGACUGCGGGUUCGAGUCCCGUACGGAACG [A14U C30G C33A] | 0.529
GUUCCGUUGGCGUUAUGGUAACGCGUCUUCCUCCUAUGGAGAAGACUGCGGGUUCGAGUCCCGUACGGUACG [A14U C29U A37U A69U] | ≤ 0.5
GUUCCGUUGGCGUUAUGGUAACGUGUCUCCCUCCUAAGGAGAAGACUCCGGGUUCGAGUCCCGUACGGAACG [A14U C24U G48C] | ≤ 0.5
GUUCCGUUGGCGUUAUGGUAACGGGUCUCCAUCCUAAGGGGAACACUGCGGGUUUGAGUCCCGUACGGAACG [A14U C24G C31A A40G G44C C55U] | ≤ 0.5
GUUCCGUUGGCGUUAUGGUAAUGCGUCUCCCUCCUAAGGAGAAGACUGCGGGUUCGAGUCCCGUACGGAACG [A14U C22U] | 0.54
GUUCCGUUGGCGUUAUGGUAACGUGUCUCCCUACUAAGGAGAACACCGCGGGUUCGAGUCCCGUACGGAACG [A14U C24U C33A G44C U47C] | 0.534
GUUCCGUUGGCGUUAUGGUAACGGGUCUCCCUCCUAAGGAAAAAACUGCGGGAUCGAGUCCCGUAUGGAACG [A14U C24G G41A G44A U53A C66U] | 0.533
GUUCCGUUGGCGUUAUGGUAACGCGUUUGCUUCCUAAGGAGAAGACUGCGGGUUCGAGUCGCGUACGGAACG [A14U C27U C29G C31U C61G] | ≤ 0.5
GUUCCGUUGGCGUUAUGGUAACGCGUCUCACUCCUAAGGAAAAGACUGCGGGUUCCAGUCCCGUACGGAACG [A14U C30A G41A G56C] | ≤ 0.5
GUUCCGUUGGCGUUAUGGUAAUGCGUCUCCCUCCUAAGGUGAACACUGCGGGUUCGAGUCCCGUACGGAACG [A14U C22U A40U G44C] | ≤ 0.5

Variant | yeast fitness
GUUCCGUUGGCGUUAUGGUAACGCGUCUGCCUCCUAAGGAGAAGACUGCGGGUUCGAGUCCCGUACAGAACG [A14U C29G G67A] | 0.542
GUUCCGUUGGCGUUAUGGUAACGGGUCUCCAUCCUAAGGGGAACACUGCGGGUUUGAGUCCCGUACGGUACG [A14U C24G C31A A40G G44C C55U A69U] | ≤ 0.5
GUUCCGUUGGCGUUAUGGUAACGUGUCUCCCUACUAAGGAGAACACCGCGGGUUCGAGUCCCGGACGGAACG [A14U C24U C33A G44C U47C U64G] | ≤ 0.5
GUUCCGUUGGCGUUAUGGUAAAGCGUCUCCCUCCUAAGGAGAGGACUGCGGGUUCGAGUCCCGUACGCAACG [A14U C22A A43G G68C] | ≤ 0.5
GUUCCGUUGGCGUUAUGGUAAUGCGUCUCCCUCCUUAGGAGAAGACUGCGGGUUCGAGUCCCGUACGGAACG [A14U C22U A36U] | 0.571
GUUCCGUUGGCGUUAUGGUAACGCGUCUGCCUCCUAAGGAGAAGACUGCGAGUUCGAGUCCCGUAGGGAACG [A14U C29G G51A C66G] | ≤ 0.5
GUUCCGUUGGCGUUAUGGUAACGCGUGUCCCUCAUAAGGAGAAGACUGCGGGUUCGAGUCUCGUAGGGUACG [A14U C27G C34A C61U C66G A69U] | ≤ 0.5
GUUCCGUUGGCGUUAUGGUAACGCGUCUCAGUCCUAAGGACAAGACUGCGGGUUCGAGUCCCGUACGGAUCG [A14U C30A C31G G41C A70U] | ≤ 0.5
GUUCCGUUGGCGUUAUGGUAACGGGUCUCCCUCCUAAGGAGAAGAGUGCGGAUUCGAGUCCCGUACGGAACG [A14U C24G C46G G52A] | ≤ 0.5
GUUCCGUUGGCGUUAUGGUAACGGGUUUCCCUCCUAAGGAGAAGACUGCGGGUGCGAGUCCCGUACGGAACG [A14U C24G C27U U54G] | ≤ 0.5
GUUCCGUUGGCGUUAUGGUAACGGGUCUCCCUCCUAAGGAAAAAACUGCGGGUUCGAGUCCCGUACGGAACG [A14U C24G G41A G44A] | ≤ 0.5
GUUCCGUUGGCGUUAUGGUAACGCGUUUGCUUCCUAAGGAGAAGACUGCGGGUUCGAGUCCCGUACGGAACG [A14U C27U C29G C31U] | ≤ 0.5
GUUCCGUUGGCGUUAUGGUAACGCGUGUCCCUCCUAAGGAGAAGACUGCGGGUUCGUGUCCCGUACGGAACG [A14U C27G A57U] | 0.527
GUUCCGUUGGCGUUAUGGUAACGUGUCUCCCUGCUAAGGAGAAGACUGCGGGUUCGAGUCCCGUUUGGCACG [A14U C24U C33G A65U C66U A69C] | ≤ 0.5
GUUCCGUUGGCGUUAUGGUAACGGGUCUCCCUCCUAAGGAAAAAACUGCGGGAUCGAGUCCCGUAUGCAACG [A14U C24G G41A G44A U53A C66U G68C] | ≤ 0.5
GUUCCGUUGGCGUUAUGGUAACGCGUCUCGCUCCUAAGGAGAAGACUGCGGGUUCGAGUCCGGUACGGAACG [A14U C30G C62G] | 0.573
GUUCCGUUGGCGUUAUGGUAACGCGUCUCCCUCCUAAGGAGAAGACUGCGGGUUCGAGUCCCGUGCGGAACG [A14U A65G] | 0.559
GUUCCGUUGGCGUUAUGGUAACGCGUCUCCCUCCUAAGGAGAAGACUGCGGGUUCGAGUCCCGUUCGGAACG [A14U A65U] | 0.639
